Measured values published in ChEMBL document CHEMBL1275442, “Pharmacokinetics and tissue distribution of anidulafungin in rats” (Antimicrob Agents Chemother, 2008).

Key:
[1] = Cmax in F344 rat spleen at 5 mg/kg, iv administered as single bolus dose after 30 min by HPLC method; assay type: ADME, organism-based; parameters: dose 5 mg/kg, route intravenous
How it was run: (§1)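 Male F344 rats, 10–11 weeks, 223.6–243.8 g, given one IV dose of [¹⁴C]anidulafungin, 5 mg/kg, over about 5 min. Tissues and blood sampled at 0.083–72 h (n = 3 rats per time). Parent drug measured by HPLC; LLOQ/ULOQ were 20/5,120 ng/ml for plasma and 220/56,320 ng/g for tissue. Noncompartmental parameters taken from the composite mean profile.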

Spleen [2] = experiment: AUC (0 to infinity) in F344 rat spleen assessed as total compound-derived radioactivity per gram of tissue at 5 mg/kg, iv administered as single bolus dose […]; assay type: ADME, organism-based; parameters: time infinity, dose 5 mg/kg, route intravenous; conditions: in vivo
How it was run: (§2)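 Same F344 study: single 5 mg/kg IV [¹⁴C]anidulafungin given over about 5 min. Total drug-derived radioactivity (parent plus metabolites) counted by liquid scintillation, in […]. Noncompartmental analysis of the composite mean profile.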

Zone of skin [3] = experiment: Cmax in F344 rat skin assessed as total compound-derived radioactivity per gram of tissue at 5 mg/kg, iv administered as single bolus dose […]; assay type: ADME, organism-based; parameters: dose 5 mg/kg, route intravenous; conditions: in vivo; how it was run: as §2
[4] = Tmax in F344 rat liver at 5 mg/kg, iv administered as single bolus dose by HPLC method; assay type: ADME, organism-based; parameters: dose 5 mg/kg, route intravenous
How it was run: (§3)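 F344 males, 10 to 11 weeks old and 223.6 to 243.8 g, got a single 5 mg/kg iv dose of [14C]anidulafungin over about 5 min. Plasma and tissues were collected predose and at 0.083 to 72 h, n = 3 per time point. Parent drug was quantified by HPLC-UV, with LLOQ/ULOQ of 20/5,120 ng/ml in plasma and 220/56,320 ng/g in tissue. Noncompartmental parameters came from a composite mean concentration-time profile.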

Zone of skin [5] = experiment: AUC (0 to infinity) in F344 rat skin at 5 mg/kg, iv administered as single bolus dose; assay type: ADME, organism-based; parameters: time infinity, dose 5 mg/kg, route intravenous; conditions: in vivo; how it was run: as §1
Zone of skin [6] = experiment: AUC (0 to 24 hrs) in F344 rat skin at 5 mg/kg, iv administered as single bolus dose; assay type: ADME, organism-based; parameters: time < 24 hr, dose 5 mg/kg, route intravenous; conditions: in vivo; how it was run: as §1
Plasma [7] = experiment: Cmax in F344 rat plasma assessed as total compound-derived radioactivity per gram of tissue at 5 mg/kg, iv administered as single bolus dose after 5 mins by HPLC method; assay type: ADME, organism-based; parameters: dose 5 mg/kg, route intravenous; conditions: in vivo; how it was run: as §2
Kidney [8] = experiment: Drug level in Long Evans rat kidney assessed as high disposition of radioactivity per gram of tissue at 5 mg/kg, iv administered as single bolus dose measured 168 hrs postdose by autoradiography; assay type: ADME, organism-based; parameters: dose 5 mg/kg, route intravenous; conditions: in vivo
How it was run: (§4)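 Male pigmented Long Evans (HsdBlu:LE) rats, 7.5 weeks old, 202 to 217 g, single iv [¹⁴C]anidulafungin; one rat per sampling time. Euthanized by isoflurane and cardiac-puncture exsanguination. Sagittal whole-body sections quantified by phosphorimaging autoradiography, single samples corrected for section thickness across multiple sections per tissue. Concentrations (μg eq/g drug-derived radioactivity) interpolated from least-squares standard curves per scan.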

Zone of skin [9] = experiment: Drug level in Long Evans rat skin assessed as radioactivity per gram of tissue at 5 mg/kg, iv administered as single bolus dose measured 24 hrs postdose by autoradiography; assay type: ADME, organism-based; parameters: dose 5 mg/kg, route intravenous; conditions: in vivo
How it was run: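 Male pigmented Long Evans (HsdBlu:LE) rats, 7.5 weeks old and 202 to 217 g, got a single iv dose of [14C]anidulafungin at 5 mg/kg. One rat per time point (0.5, 6, 12, 24, 72, 168 h) was euthanised by isoflurane and cardiac-puncture exsanguination. Sagittal whole-body sections were quantified by phosphorimaging. Samples were thickness-corrected, and concentrations (μg eq/g) were interpolated from least-squares standard curves.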

Plasma [10] = experiment: Half life in F344 rat plasma assessed as total compound-derived radioactivity at 5 mg/kg, iv administered as single bolus dose […]; assay type: ADME, organism-based; parameters: dose 5 mg/kg, route intravenous; conditions: in vivo
How it was run: (§5)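 Male F344 rats, 10 to 11 weeks old and 223.6 to 243.8 g, got one iv dose of [14C]anidulafungin at 5 mg/kg over about 5 min. Blood, CSF, kidney, liver, lung, quadriceps, spleen and skin were sampled predose and at 0.083 to 72 h, 3 rats per time. Total radioactivity (parent plus metabolites) was measured by liquid scintillation counting. Parameters were noncompartmental, from a composite mean profile.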

Liver [11] = experiment: AUC (0 to 24 hrs) in F344 rat liver at 5 mg/kg, iv administered as single bolus dose; assay type: ADME, organism-based; parameters: time < 24 hr, dose 5 mg/kg, route intravenous; conditions: in vivo; how it was run: as §1
Spleen [12] = experiment: Cmax in F344 rat spleen assessed as total compound-derived radioactivity per gram of tissue at 5 mg/kg, iv administered as single bolus dose after 30 mins […]; assay type: ADME, organism-based; parameters: dose 5 mg/kg, route intravenous; conditions: in vivo, 0.5 h; how it was run: as §2
Muscle tissue = experiment: Half life in F344 rat muscle assessed as total compound-derived radioactivity at 5 mg/kg, iv administered as single bolus dose […]; assay type: ADME, organism-based; parameters: dose 5 mg/kg, route intravenous; conditions: in vivo; how it was run: as §5
Liver [13] = experiment: Drug level in Long Evans rat liver assessed as high disposition of radioactivity per gram of tissue at 5 mg/kg, iv administered as single bolus dose measured 6 hrs postdose by autoradiography; assay type: ADME, organism-based; parameters: dose 5 mg/kg, route intravenous; conditions: in vivo; how it was run: as §4
Kidney [14] = experiment: AUC (0 to infinity) in F344 rat kidney at 5 mg/kg, iv administered as single bolus dose; assay type: ADME, organism-based; parameters: time infinity, dose 5 mg/kg, route intravenous; conditions: in vivo; how it was run: as §1
Kidney [15] = experiment: Drug level in Long Evans rat kidney assessed as low disposition of radioactivity per gram of tissue at 5 mg/kg, iv administered as single bolus dose measured 12 hrs postdose by autoradiography; assay type: ADME, organism-based; parameters: dose 5 mg/kg, route intravenous; conditions: in vivo; how it was run: as §4
Zone of skin [16] = experiment: Half life in F344 rat skin assessed as total compound-derived radioactivity at 5 mg/kg, iv administered as single bolus dose […]; assay type: ADME, organism-based; parameters: dose 5 mg/kg, route intravenous; conditions: in vivo; how it was run: as §5
Cerebrospinal fluid = experiment: Drug level in Long Evans rat cerebrospinal fluid assessed as radioactivity per gram of tissue at 5 mg/kg, iv administered as single bolus dose measured 6 hrs postdose by autoradiography; assay type: ADME, organism-based; parameters: dose 5 mg/kg, route intravenous; conditions: in vivo; how it was run: as §4
Kidney [17] = experiment: Tmax in F344 rat kidney assessed as total compound-derived radioactivity at 5 mg/kg, iv administered as single bolus dose […]; assay type: ADME, organism-based; parameters: dose 5 mg/kg, route intravenous; conditions: in vivo; how it was run: as §5
Liver [18] = experiment: AUC (0 to infinity) in F344 rat liver assessed as total compound-derived radioactivity per gram of tissue at 5 mg/kg, iv administered as single bolus dose […]; assay type: ADME, organism-based; parameters: time infinity, dose 5 mg/kg, route intravenous; conditions: in vivo; how it was run: as §2
Cerebrum = experiment: Drug level in Long Evans rat cerebrum assessed as radioactivity per gram of tissue at 5 mg/kg, iv administered as single bolus dose measured 72 hrs postdose by autoradiography; assay type: ADME, organism-based; parameters: dose 5 mg/kg, route intravenous; conditions: in vivo; how it was run: as §4
Kidney [19] = experiment: AUC (0 to infinity) in F344 rat kidney assessed as total compound-derived radioactivity per gram of tissue at 5 mg/kg, iv administered as single bolus dose […]; assay type: ADME, organism-based; parameters: time infinity, dose 5 mg/kg, route intravenous; conditions: in vivo; how it was run: as §2
[20] = Cmax in F344 rat skin at 5 mg/kg, iv administered as single bolus dose after 30 min by HPLC method; assay type: ADME, organism-based, Zone of skin; parameters: dose 5 mg/kg, route intravenous; how it was run: as §1
Liver [21] = experiment: Drug level in Long Evans rat liver assessed as high disposition of radioactivity per gram of tissue at 5 mg/kg, iv administered as single bolus dose measured 72 hrs postdose by autoradiography; assay type: ADME, organism-based; parameters: dose 5 mg/kg, route intravenous; conditions: in vivo; how it was run: as §4
Blood = experiment: Drug level in Long Evans rat blood assessed as radioactivity per gram of tissue at 5 mg/kg, iv administered as single bolus dose measured 6 hrs postdose by autoradiography; assay type: ADME, organism-based; parameters: dose 5 mg/kg, route intravenous; conditions: in vivo; how it was run: as §4
[22] = Tmax in F344 rat skin at 5 mg/kg, iv administered as single bolus dose by HPLC method; assay type: ADME, organism-based, Zone of skin; parameters: dose 5 mg/kg, route intravenous; how it was run: as §3
[23] = Drug level in Long Evans rat eye assessed as radioactivity per gram of tissue at 5 mg/kg, iv administered as single bolus dose measured 0.5 hrs postdose by autoradiography; assay type: ADME, organism-based; parameters: dose 5 mg/kg, route intravenous; conditions: in vivo; how it was run: as §4

CCCCCOc1ccc(-c2ccc(-c3ccc([14C](=O)N[C@H]4C[C@@H](O)[C@@H](O)NC(=O)[C@@H]5[C@@H](O)[C@@H](C)CN5C(=O)[C@H]([C@@H](C)O)NC(=O)[C@H]([C@H](O)[C@@H](O)c5ccc(O)cc5)NC(=O)[C@@H]5C[C@@H](O)CN5C(=O)[C@H]([C@@H](C)O)NC4=O)cc3)cc2)cc1 [14C-ANIDULAFUNGIN]
Cmax [1]: 24200 ng/g
AUC (Spleen [2]): 1152.68 ugequiv.hr/g
Cmax (Zone of skin [3]): 5.4 ugequiv/g
Tmax [4]: 4.98 min
AUC (Zone of skin [5]): 124.11 µg·h/g
AUC (Zone of skin [6]): 102.72 µg·h/g
Cmax (Plasma [7]): 7.57 ugequiv/g
Drug uptake (Kidney [8]): 2.57 ugequiv
Drug uptake (Zone of skin [9]): 3.5 ugequiv
t1/2 (Plasma [10]): 37.4 h
AUC (Liver [11]): 586.44 µg·h/g
Cmax (Spleen [12]): 30.92 ugequiv/g
t1/2 (Muscle tissue): 37.5 h
Drug uptake (Liver [13]): 29.1 ugequiv
AUC (Kidney [14]): 658.93 µg·h/g
Drug uptake (Kidney [15]): 7.54 ugequiv
t1/2 (Zone of skin [16]): 56.6 h
Drug uptake (Cerebrospinal fluid): 5.54 ugequiv
Tmax (Kidney [17]): 30 min
AUC (Liver [18]): 2656.38 ugequiv.hr/g
Drug uptake (Cerebrum): 0.47 ugequiv
AUC (Kidney [19]): 1437.94 ugequiv.hr/g
Cmax [20]: 4020 ng/g
Drug uptake (Liver [21]): 16.9 ugequiv
Drug uptake (Blood): 5.07 ugequiv
Tmax [22]: 30 min
Drug uptake [23]: 1.17 ugequiv
